From publication PMC11523056 (RSC Advances, 2024)
Ends that are not written are not given here. Peptide text beside a SMILES is read from it.

Legend:
[1] = tested on: murine primary neurons; assay type: cell-based, mouse; conditions: all concentrations tested (1, 5 & 10 μM), 60 min, 37 °C, live-cell confocal microscopy
Outline: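 Mature murine primary neurons were incubated for 60 min in neurobasal medium with TAMRA-labelled peptide at 1, 5 or 10 μM, washed, and imaged live by confocal microscopy in an incubation chamber. The read-out was average fluorescence intensity per cell. Neurons showing homogeneous cytoplasmic plus nucleolar fluorescence were scored as transduced. Data are mean ± standard deviation, with equal n per group.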

[2] = tested on: acute ischaemic stroke patients; conditions: ESCAPE-NA1, acute ischaemic stroke; cited from earlier work
[3] = particularly upon co-treatment with Alteplase; cited from earlier work

CC[C@H](C)[C@H](NC(=O)[C@H](CO)NC(=O)[C@H](CO)NC(=O)[C@H](CC(C)C)NC(=O)[C@H](CCCCN)NC(=O)c1ccc2c(c1)C(=O)OC21c2ccc(N(C)C)cc2Oc2cc(N(C)C)ccc21)C(=O)N[C@@H](CCC(=O)O)C(=O)N[C@@H](CO)C(=O)N[C@@H](CC(=O)O)C(=O)N[C@H](C(=O)O)C(C)C [TAMRA-NR2B9c] (HELM PEPTIDE1{[CN(C)c1ccc2c(c1)Oc1cc(N(C)C)ccc1C21OC(=O)c2cc(C(=O)[*:2])ccc21].K.L.S.S.I.E.S.D.V}$$$$V2.0)
uptake by mean fluorescence intensity per cell (comparison in words) [1]: much lower than for any other peptide construct tested

YGRKKRRQRRR [TAMRA-Tat]
uptake by mean fluorescence intensity per cell (comparison in words) [1]: dose response is minimal

YGRKKRRQRRRKLSSIESDV [Tat-NR2B9c, nerinetide]
safety in clinical trial [2]: good safety profile | degradation in human plasma (in words) [3]: rapid degradation
